Source: PubChem BioAssay
Rows were chosen to be rich in hits. Some 3.5% of all compounds tested hit in one or more screens of this group.
PAFAH1B3 FP inh: PAFAH1B3 enzyme inhibitors, primary screen, biochemical, fluorescence polarization, human | inhibition, % at 3.39 µM | recombinant PAFAH1B3, FP-rhodamine probe | AID 492972, 2010 | 340,000 tested, 0.28% active;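 active = inhibition above the screen-wide average of all tested compounds plus 3 SD, cut at about 25% in these data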
PREPL inh: PREPL enzyme inhibitors, primary screen, biochemical, fluorescence polarization; recombinant PREPL, fluorescence polarization activity-based probe; AID 2751, 2010; Prolyl endopeptidase-like (Homo sapiens), Q4J6C6; 320,000 tested, 0.68% active; inhibition, % at 5.96 µM; in the data active = inhibition above about 43%
Target sequence (Q4J6C6 whole entry, looked up): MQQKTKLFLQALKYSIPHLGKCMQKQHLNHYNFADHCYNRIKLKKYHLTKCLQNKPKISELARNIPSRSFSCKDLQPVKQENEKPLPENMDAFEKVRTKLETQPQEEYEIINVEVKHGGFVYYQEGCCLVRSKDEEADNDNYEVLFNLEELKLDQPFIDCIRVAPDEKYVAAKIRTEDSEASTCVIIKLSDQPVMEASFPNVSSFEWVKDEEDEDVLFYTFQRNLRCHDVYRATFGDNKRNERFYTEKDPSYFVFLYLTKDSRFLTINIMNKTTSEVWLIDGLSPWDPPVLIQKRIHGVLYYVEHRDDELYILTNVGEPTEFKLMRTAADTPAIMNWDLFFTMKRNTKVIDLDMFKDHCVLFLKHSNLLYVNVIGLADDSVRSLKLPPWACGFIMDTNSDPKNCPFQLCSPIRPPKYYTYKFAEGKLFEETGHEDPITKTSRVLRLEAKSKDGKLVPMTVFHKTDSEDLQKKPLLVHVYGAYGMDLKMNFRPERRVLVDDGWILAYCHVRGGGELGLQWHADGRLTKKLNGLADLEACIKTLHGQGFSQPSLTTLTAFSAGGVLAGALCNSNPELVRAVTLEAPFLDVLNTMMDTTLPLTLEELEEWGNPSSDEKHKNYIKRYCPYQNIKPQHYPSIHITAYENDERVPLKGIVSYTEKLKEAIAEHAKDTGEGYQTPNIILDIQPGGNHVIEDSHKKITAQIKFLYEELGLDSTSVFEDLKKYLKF
pPAFAH inh: pPAFAH enzyme inhibitors, primary screen, biochemical, fluorescence polarization, human; Platelet-activating factor acetylhydrolase (Homo sapiens), Q13093; 330,000 tested, 1.5% active; AID 463082, 2010; inhibition, % at 3.39 µM; recombinant pPAFAH, FP-rhodamine probe fluorescence polarization;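 active = inhibition above the mean inhibition across the screen plus 3 SD, cut at about 25% in these data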;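 note: inhibitors block binding of the rhodamine activity-based probe so polarization drops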
PAFAH1B2 FP inh: PAFAH1B2 enzyme inhibitors, primary screen, biochemical, fluorescence polarization, human; Platelet-activating factor acetylhydrolase IB subunit alpha2 (Homo sapiens), P68402; 340,000 tested, 1.2% active; inhibition, % at 3.39 µM; recombinant PAFAH1B2, FP-rhodamine activity probe;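 active = inhibition above the mean of all tested compounds plus 3 SD, cut at about 24% in these data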
PAFAH2 inh: PAFAH2 enzyme inhibitors, primary screen, biochemical, fluorescence polarization, human. Platelet-activating factor acetylhydrolase 2, cytoplasmic (Homo sapiens), Q99487. recombinant PAFAH2, FP-rhodamine activity probe. inhibition, % at 3.39 µM. 340,000 tested, 0.99% active. AID 492956, 2010;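 active = inhibition above the mean over all tested compounds plus 3 SD, cut at about 30% in these data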;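 note: inhibitors block probe labeling of enzyme so polarization drops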
Apaf-1 inh: inhibitors of human Apaf-1 apoptosome, primary screen, biochemical, DEVD-Rh110 fluorescence, uHTS. Apoptotic protease-activating factor 1 (Homo sapiens), O14727. reconstituted apoptosome caspase-3 activity. inhibition, % at 20 µM. 330,000 tested, 0.71% active; active = inhibition of at least 40% at 20 µM
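Material: reconstituted apoptosome with Apaf-1, cytochrome c, caspase-9, procaspase-3, dATP / Buffer or medium: pH 7.5 Hepes buffer with CHAPS, BSA, DTT / Also added: cytochrome c with DEVD-Rh110 / Schedule: compound with Apaf-1, dATP, procaspase-3 30 min, then 50 min reaction, room temperature / Technique: rhodamine 110 fluorescence at Ex 480/Em 540 nm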
PAFAH1B3 conf FP: PAFAH1B3 enzyme inhibitors, confirmation, biochemical, fluorescence polarization, human; inhibition, % at 3.39 µM; 390 tested, 30% active; recombinant PAFAH1B3, FP-Rh activity-based probe; shares compounds with PAFAH1B3 FP inh; AID 493032, 2011;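 active = average inhibition over triplicate runs above the hit cutoff set in the earlier primary screen, cut at about 25% in these data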
A number is an active result; n = inactive; x = no result shown; + = active, no number.

SMILES | PAFAH1B3 FP inh | PREPL inh | pPAFAH inh | PAFAH1B2 FP inh | PAFAH2 inh | Apaf-1 inh | PAFAH1B3 conf FP
O=C(NNC(=O)C1C2C=CC(C2)C1C(=O)O)c1ccccc1O (centres undefined) | n | n | n | n | n | n | x
CC(C)[C@@H](C(=O)N1CCCC1)N1C(=O)N2CCc3c([nH]c4ccccc34)[C@@]2(C)C1=O | n | n | n | n | n | n | x
O=C(Cn1ncc(Cl)c(Cl)c1=O)NC1CCCCC1 | 28.9 | n | n | n | n | n | n
O=C1c2ccccc2S(=O)(=O)N1CCCN1C(=O)c2ccccc2S1(=O)=O | 29.7 | x | x | n | n | x | n
CCOC(=O)c1sc(NC(=O)CSC(=S)N2CCN(C)CC2)nc1C | n | n | n | n | n | n | x
CC1CCC(NC(=O)CCS(=O)(=O)c2ccc3c(c2)oc(=O)n3C)CC1 (centres undefined) | n | n | n | n | n | n | x
COc1ccc(C(=O)C[n+]2ccccc2/C=N/O)cc1 | 25.9 | n | n | n | n | n | n
S=C(Nc1ccc2nsnc2c1)NC1CCCCC1 | 56.2 | n | n | n | n | n | n
CC(=O)Oc1ccc2occ(/C=N/c3cc(=O)[nH]c(=S)[nH]3)c(=O)c2c1 | n | n | n | n | n | n | x
CSc1ccc(/C=N/Nc2cccc(C(=O)O)c2)cc1 | 32.7 | x | x | n | n | x | 25.8
Cc1cc(C(=O)NN=C2CCCCCCC2)c2ccccc2n1 | n | n | n | n | n | n | x
O=S(=O)(Nc1ccc(N=Nc2ccc(O)c3ccccc23)cc1)c1ccccc1 | 36.0 | n | n | n | n | n | n
O=Nc1c(O)c2ccccc2c2ccccc12 | 93.9 | n | n | n | n | x | 66.3
CCCCCCC(=O)Nc1nc(C)c(-c2csc(Nc3ccc(Cl)cc3)n2)s1 | 28.0 | n | n | n | n | n | n
Cc1c(Cl)cccc1N(CC(=O)NC(C)c1ccccc1)S(C)(=O)=O (centres undefined) | n | n | n | n | n | n | x
COC(=O)c1c[nH]c2c1-c1cc(C(=O)OCc3ccccc3)n(S(=O)(=O)c3ccc(C)cc3)c1C(=O)C2=O | 38.2 | x | x | n | n | x | n
COc1cccc(CN2CCNC(=O)C2CC(=O)NCCn2ccc3ccccc32)c1OC (centres undefined) | n | n | n | n | n | n | x
O=C(CSc1ccc2c(c1)OCCO2)Nc1ccc(Cl)cn1 | 25.9 | n | n | n | n | n | n
O=C(COc1ccc(F)cc1Br)NCC1(N2CCOCC2)CCCCC1 | n | n | n | n | n | n | x
COc1ccc(N2CC(C(=O)NCCc3ccc(Cl)cc3)CC2=O)c(OC)c1 (centres undefined) | n | n | n | n | n | n | x
CSc1nc(-c2ccccc2)nc(N2CCOCC2)c1C(C)=O | n | n | n | n | n | n | x
CCC(C)Nc1nc(N)c([N+](=O)[O-])c(Nc2ccccc2OC)n1 (centres undefined) | n | n | n | n | n | n | x
Cc1[nH][nH]c(=O)c1C(c1ccc(Br)cc1)c1c(C)[nH][nH]c1=O | n | n | n | n | n | n | x
O=C(NN1C(=O)/C(=C/C=C/c2ccccc2)SC1=S)c1ccncc1 | n | n | n | n | n | n | x
COC(=O)CCC(=O)OC1(C)C(=O)C2=CN(CCc3ccccn3)C(c3ccc(OC)cc3)=CC2=C(Br)C1=O (centres undefined) | 29.9 | 43.9 | n | n | n | 72.9 | n
SMILES | PAFAH1B3 FP inh | PREPL inh | pPAFAH inh | PAFAH1B2 FP inh | PAFAH2 inh | Apaf-1 inh | PAFAH1B3 conf FP
CCCNc1c(NS(=O)(=O)c2ccc(C)cc2C)c(=O)oc2ccccc12 | n | n | n | n | n | n | x
C[C@@H]1C=C(C(=O)NCc2nc3ccccc3[nH]2)O[C@H](OCCCCO)C1 | + | n | n | n | n | n | n
O=C(O)CCCCCCCCCCCNC(=O)NC12CC3CC(CC(C3)C1)C2 | 25.6 | n | n | n | n | n | n
COc1cc(NC(=O)c2cc(-c3ccccc3)nc3c2cnn3C(C)C)cc(OC)c1OC | 25.9 | n | n | n | n | n | n
O=C(C1=C(c2ccccc2)C(=O)c2ccccc2C1=O)c1ccccc1 | 58.2 | x | x | n | n | x | 25.6
COn1c(-c2ccccc2)nc2c1CCc1c-2no[n+]1[O-] | 26.0 | n | n | n | n | n | 27.4
CC1OC(CC(=O)O)CC2=C1C(=O)c1c(O)cccc1C2=O (centres undefined) | 53.0 | x | x | n | n | x | n
CC(=O)c1sc(NC(=O)CCS(=O)(=O)c2ccc(Cl)cc2)nc1C | n | n | n | n | n | n | x
